Data reported in ChEMBL document CHEMBL5042551, “Dynamic Combinatorial Optimization of In Vitro and In Vivo Heparin Antidotes” (J Med Chem, 2022).
Active and inactive are the calls of the source. The calls are words filed in the database; no cut-off is given here.

Tests used:
Heparin [1] = assay: Inhibition of heparin (unknown origin) assessed as reversal of heparin reduced FXa protease activity by measuring Z-D-LGR-N(Me)ANBA peptide substrate at 1 uM hydrolysis after 30 mins; details: Homo sapiens
Outline: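 Human antithrombin III (0.02 IU/mL) and factor Xa (0.085 μg/mL) combined with heparin (0.1 IU/mL) and ligand (1 μM), then chromogenic substrate added (485 μM) with 4-nitroaniline as internal standard, shaken at 25 °C. Aliquots acid-quenched and analysed by HPLC at 405 nm; percent hydrolysis taken from normalized cleaved-peptide area, with no-heparin as maximal activity and heparin-only as maximal inhibition.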

Heparin [2] = assay: Binding affinity to heparin (unknown origin) assessed as apparent dissociation constant by SPR assay; parameters: species or system Homo sapiens; details: read-out: Kd(app)
Outline: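 Heparin-functionalized chip: biotin sensor chip loaded with streptavidin (50 μg/mL), then biotin-heparin (50 μg/mL). Ligands injected at 40 μL/min, 25 °C, in 25 mM Tris pH 7.5; surface regenerated with 10 mM HCl. Three independent runs at three ligand concentrations globally fitted to a 1:1 two-state (conformational change) model to give on/off rates and KDapp.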

Heparin [3] = assay: Binding affinity to heparin (unknown origin) assessed as apparent dissociation constant by ITC assay; parameters: species or system Homo sapiens; details: read-out: Kd(app)
A549 = assay: Cytotoxicity against human A549 cells assessed as reduction in cell viability at 25 to 50 uM incubated for 1 hr by MTT assay; assay type: functional, cell-based; details: dose 25-50 µM
Outline: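 A549 cells grown in DMEM with 10% FCS, 2 mM glutamine and antibiotics at 37 °C, 5% CO2; seeded at 7000 cells/well, exposed to compound in medium 24 h later for 1 h, then MTT (0.5 mg/mL) for 2 h, formazan dissolved in DMSO, absorbance read at 570 nm. Viability as percent of untreated cells; three independent experiments.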

Heparin [4] = assay: Reversal of heparin mediated anticoagulant activity in mouse blood after 15 mins; details: dose 90-250 µM
Outline: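 Freshly drawn, untreated mouse blood split into 300 μL aliquots, given heparin (130 μM, per disaccharide repeat unit) plus ligand at various concentrations; after 15 min, clotting judged by inverting the tubes and photographing.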

Heparin [5] = assay: Reversal of heparin mediated anticoagulant activity in heparinized CD-1 mouse at 2.2 to 4.4 mg/kg, iv after 10 mins by tail transection assay; assay type: organism-based; details: dose 2.2-4.4 mg/kg
Outline: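 Eight-week-old male CD-1 mice anaesthetised with xylazine/ketamine, then given iv heparin (100 IU/kg) followed by ligand at 2.2 or 4.4 mg/kg; saline, heparin-only and ligand-only (4.4 mg/kg, n = 3) controls. Tails cut 5 mm from tip 5 min after injection and bled 10 min into 1 mL saline at 37 °C; blood volume from absorbance at 414 nm against a standard curve. ANOVA.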

Heparin [6] = assay: Binding affinity to heparin (unknown origin) assessed as apparent dissociation constant by fluorescence emission titration method; parameters: species or system Homo sapiens; details: read-out: Kd(app)
Outline: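 Binder at 10 μM in 1 mM Bis-Tris pH 7.5, excited at 280 nm; heparin stock (18 IU/mL) added in small portions with emission spectrum recorded after each addition. Full spectra globally fitted by nonlinear regression to a binding model of 1:1, 1:2 and 2:1 ligand–heparin disaccharide complexes to estimate equilibrium constants and apparent KD.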

inhibition (Heparin [1]) | Kd (Heparin [2]) | SMILES | further results
Active | 1860 nM | Oc1ccccc1CNCCCNCCCCNCCCNCc1ccc2ccccc2c1O | 
 | 33700 nM | COc1ccccc1CNCCCNCCCCNCCCNCc1ccccc1OC | 
 | 21500 nM | Oc1ccccc1CNCCCNCCCCNCCCNCc1ccccc1O | Kd (Heparin [3]): 22500 nM
Active | 797 nM | Oc1ccc2ccccc2c1CNCCCNCCCCNCCCNCc1c(O)ccc2ccccc12 | Activity (A549): inactive; Activity (Heparin [4]): Dose-Dependent Effect; Activity (Heparin [5]): Active
 | 2620 nM | Oc1ccccc1CNCCCNCCCCNCCCNCc1c(O)ccc2ccccc12 | 
 | 1890 nM | Oc1ccccc1CNCCCNCCCCNCCCNCc1cccc2ccccc12 | Kd (Heparin [3]): 1300 nM
Active | 1530 nM | N=C(N)NCCC[C@H](N)C(=O)NCCCN1CCN(CCCNC(=O)[C@@H](N)CCCNC(=N)N)CC1 [CIRAPARANTAG] | 
Active |  | Oc1c(CNCCCNCCCCNCCCNCc2ccc3ccccc3c2O)ccc2ccccc12 | 
Active | 567 nM | Oc1ccccc1CNCCCNCCCCNCCCNCc1ccc2c(c1)Cc1ccccc1-2 | Activity (A549): inactive; Kd (Heparin [6]): 500 nM; Activity (Heparin [4]): Dose-Dependent Effect; Activity (Heparin [5]): Active
